Source: ChEMBL document CHEMBL1275352, “Selection of evodiamine as a novel topoisomerase I inhibitor by structure-based virtual screening and hit optimization of evodiamine derivatives as antitumor agents” (J Med Chem, 2010)
The source made the active and inactive calls. No cut-off for these calls is given here.

How the values were obtained:
LoVo = assay: Cytotoxicity against human LoVo cells after 3 days by MTT assay; assay type: functional, cell-based; details: Homo sapiens, LoVo, 72 h; read-out: IC50
[1] = target: T1, DNA topoisomerase 1 (Homo sapiens) (UniProt P11387); assay: Inhibition of DNA topoisomerase 1-mediated supercoiled Escherichia coli pBR322 DNA relaxation at 100 uM by UV transilluminator analysis; details: 500 uM; in the assay text read “500 uM” for “100 uM”
T1 sequence (whole entry): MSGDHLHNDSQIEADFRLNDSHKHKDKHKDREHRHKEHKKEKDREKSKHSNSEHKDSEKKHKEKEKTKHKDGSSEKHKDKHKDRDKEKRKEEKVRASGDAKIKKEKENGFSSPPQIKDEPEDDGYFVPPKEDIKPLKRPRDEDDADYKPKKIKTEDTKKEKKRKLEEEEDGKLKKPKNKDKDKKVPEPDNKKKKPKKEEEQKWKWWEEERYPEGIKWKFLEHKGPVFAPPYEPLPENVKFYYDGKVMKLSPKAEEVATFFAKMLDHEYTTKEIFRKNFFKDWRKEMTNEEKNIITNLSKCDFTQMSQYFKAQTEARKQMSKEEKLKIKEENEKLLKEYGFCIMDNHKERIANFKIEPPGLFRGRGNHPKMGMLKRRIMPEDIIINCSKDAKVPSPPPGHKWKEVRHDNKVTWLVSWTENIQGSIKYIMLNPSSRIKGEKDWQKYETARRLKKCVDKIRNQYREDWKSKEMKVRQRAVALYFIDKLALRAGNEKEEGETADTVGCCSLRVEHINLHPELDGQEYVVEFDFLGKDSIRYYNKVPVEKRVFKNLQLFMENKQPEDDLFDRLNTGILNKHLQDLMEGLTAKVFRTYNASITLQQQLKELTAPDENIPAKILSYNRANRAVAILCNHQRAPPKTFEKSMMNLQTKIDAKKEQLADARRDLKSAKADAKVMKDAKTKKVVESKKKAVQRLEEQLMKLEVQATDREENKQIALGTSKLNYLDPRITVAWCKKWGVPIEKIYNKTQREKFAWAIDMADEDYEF
In short: (§1)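 Purified topoisomerase I was incubated with supercoiled DNA, and inhibition of relaxation by the enzyme was scored. Compounds were tested at concentrations ranging from 1 to 500 μM; an initial screen was run at 500 μM and active compounds were retested at lower concentrations.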

[2] = target: T1, DNA topoisomerase 1 (Homo sapiens); assay: Inhibition of DNA topoisomerase 1-mediated supercoiled Escherichia coli pBR322 DNA relaxation at 10 uM by UV transilluminator analysis; in short: as §1
MDA-MB-435 = assay: Cytotoxicity against human MDA-MB-435 cells after 3 days by MTT assay; assay type: functional, cell-based; details: Homo sapiens, MDA-MB-435, 72 h; read-out: IC50
A549 = assay: Cytotoxicity against human A549 cells after 3 days by MTT assay; assay type: functional, cell-based; details: Homo sapiens, A549, 72 h; read-out: IC50
[3] = target: T1, DNA topoisomerase 1 (Homo sapiens); assay: Inhibition of DNA topoisomerase 1-mediated supercoiled Escherichia coli pBR322 DNA relaxation by UV transilluminator analysis; in short: as §1

inhibition [1]: Active | inhibition [2]: Active | inhibition [3]: Dose-dependent effect
Compound: Cc1ccc(S(=O)(=O)c2cc3c(c4nsnc24)C(=O)c2ccccc2C3=O)cc1
IC50 (LoVo): 43 µM | IC50 (MDA-MB-435): 25 µM | IC50 (A549): 0.5 µM
